The text below walks through data of ChEMBL document CHEMBL5385869, “Novel 4-aminoquinolines: Synthesis, inhibition of the Mycobacterium tuberculosis enoyl-acyl carrier protein reductase, antitubercular activity, SAR, and preclinical evaluation” (Eur J Med Chem, 2023).

Active and inactive are the calls of the source. No cut-off for these calls is given here.

The target in data set [1] is T1, Enoyl-[acyl-carrier-protein] reductase [NADH] (Mycobacterium tuberculosis, UniProt P9WGR1).
T1 sequence (P9WGR1 whole entry): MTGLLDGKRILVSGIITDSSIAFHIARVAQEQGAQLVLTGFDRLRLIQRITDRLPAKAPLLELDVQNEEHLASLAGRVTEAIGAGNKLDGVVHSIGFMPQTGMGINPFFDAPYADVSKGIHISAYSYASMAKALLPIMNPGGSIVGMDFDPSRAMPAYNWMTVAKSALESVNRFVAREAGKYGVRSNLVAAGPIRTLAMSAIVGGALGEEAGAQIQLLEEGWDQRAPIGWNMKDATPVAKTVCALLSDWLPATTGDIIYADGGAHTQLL
As to the kind of experiment: Binding affinity to Mycobacterium tuberculosis InhA assessed as dissociation constant at 250 uM at 20 degreeC in presence of NADH by fluorescence spectroscopy. In outline:
(§1)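 Titration of pre-formed MtInhA:NADH complex (2 mL of 3 μM enzyme with 20 μM NADH), adding microliter aliquots of 250 μM ligand stock with dilution kept ≤1%. Intrinsic fluorescence read at 295 nm excitation, 310–500 nm emission. Temperatures 15, 20, 25 and 30 °C. KD is fitted to a hyperbolic isotherm. ΔH°, ΔS° and ΔG° come from van't Hoff analysis of KD across temperatures.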

Data set [2] deals with T1, Enoyl-[acyl-carrier-protein] reductase [NADH]. As to the kind of experiment: Binding affinity to Mycobacterium tuberculosis InhA assessed as dissociation constant at 250 uM at 15 degreeC in presence of NADH by fluorescence spectroscopy. A digest of the protocol: as §1
Data set [3] has as its system Mycobacterium tuberculosis. As to the kind of experiment: Bacteriostatic activity in Mycobacterium tuberculosis H37Rv ATCC 27294 infected in CF-1 mouse assessed as reduction in bacterial growth in lungs at 300 to 450 uM/kg, po administered daily for 14 days starting from 7 days post infection. In kind it is functional, organism-based. The conditions noted are these: dose 300-450 µM/Kg, time 14.0 day. A digest of the protocol: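 Mice treated by gavage from 7 days post-infection for 14 days, daily, at 300 or 450 μM/kg. Lungs and spleen homogenized in saline and plated for CFU. Comparisons are against vehicle and early-control groups.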

Data set [4] is described as follows: Toxicity in CF-1 mouse assessed as reduction in body weight at 150 uM/kg, po administered daily for 14 days. In kind it is organism-based. The conditions noted are these: in vivo, 336 h, time 14 day. A digest of the protocol: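 Mice were infected with M. tuberculosis H37Rv. From 7 days after infection, test and reference drugs were given daily by oral gavage for 14 days, with a vehicle-only group. Body weight was followed over the course of the experiment.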

A short description of data set [5]: Toxicity in mouse at 300 mg/kg administered as single dose and measured for 14 days. In kind it is organism-based. To be noted: in vivo, 336 h, time 14 day. A digest of the protocol: (§2)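 Acute oral toxicity study. At day 14 the animals were euthanized, and kidneys, liver and spleen were weighed and inspected macroscopically.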
The nature of data set [6]: Toxicity in mouse assessed as effect on spleen weight at 300 mg/kg administered as single dose and measured for 14 days. In kind it is organism-based. To be noted: in vivo, 336 h, time 14 day. In outline: as §2

By Kd is commonly meant a measure of binding affinity in units of concentration. Take `Cc1cc(Nc2ccc(N3CCCCC3)cc2)c2cc(Br)ccc2n1`: the Kd in data set [1] stood at 470 nM; in data set [2] it was 280 nM. The outcome in data set [3] was Active. Besides, the Activity entry in data set [4], in data set [5] and in data set [6] was “Non-Toxic” throughout.
